From ChEMBL document CHEMBL1152220, “Discovery of a highly orally bioavailable c-5-[6-(4-Methanesulfonyloxyphenyl)hexyl]-2-methyl-1,3-dioxane-r-2-carboxylic acid as a potent hypoglycemic and hypolipidemic agent” (Bioorg Med Chem Lett, 2008) come the findings set out here.

Series [1] has as its target T1, Peroxisome proliferator-activated receptor alpha (Homo sapiens) (UniProt Q07869).
T1 sequence (whole entry): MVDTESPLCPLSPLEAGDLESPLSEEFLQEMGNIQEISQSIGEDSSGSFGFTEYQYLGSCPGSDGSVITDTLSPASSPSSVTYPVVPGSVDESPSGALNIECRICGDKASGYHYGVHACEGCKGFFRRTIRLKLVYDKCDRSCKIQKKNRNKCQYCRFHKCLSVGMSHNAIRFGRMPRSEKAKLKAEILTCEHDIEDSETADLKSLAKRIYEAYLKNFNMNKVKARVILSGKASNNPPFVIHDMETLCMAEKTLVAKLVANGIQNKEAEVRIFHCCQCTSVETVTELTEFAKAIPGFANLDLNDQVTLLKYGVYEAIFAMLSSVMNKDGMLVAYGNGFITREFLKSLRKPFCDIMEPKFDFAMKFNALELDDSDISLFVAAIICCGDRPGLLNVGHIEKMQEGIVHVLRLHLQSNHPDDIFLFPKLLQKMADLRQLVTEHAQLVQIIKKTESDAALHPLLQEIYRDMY
Put plainly: Agonist activity at human PPARalpha ligand binding domain expressed in human HepG2 cells co-transfected with PPRE3-TK-luc assessed as induction of beta-galactosidase activity at 10 uM by transactivation assay. In kind it is cell-based. An outline of the steps:
(§1)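 HepG2 cells were transfected with a pSG5 vector carrying hPPARα or hPPARγ cDNA and cotransfected with PPRE3-TK-luc. Firefly luciferase was measured with a commercial assay, and β-galactosidase was read on an ELISA reader. Activity is expressed as fold induction. Single-point testing was at 10 µM for hPPARα and 0.2 µM for hPPARγ, with EC50 given elsewhere.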

Series [2] concerns Mus musculus. Put plainly: Reduction of triglyceride level in Swiss albino mouse serum at 10 mg/kg/day, po for 6 days relative to control. Also noted: scale not given: the % may be the effect or the level left. In kind it is functional. An outline of the steps: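 Male Swiss albino mice aged 6–8 weeks were dosed orally at 10 mg/kg/day for 6 days. Serum triglyceride is reported as % change relative to vehicle controls, as the mean of n = 6.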

For series [3], the target named is T2, Peroxisome proliferator-activated receptor gamma (Homo sapiens, UniProt P37231).
T2 sequence (P37231 whole entry): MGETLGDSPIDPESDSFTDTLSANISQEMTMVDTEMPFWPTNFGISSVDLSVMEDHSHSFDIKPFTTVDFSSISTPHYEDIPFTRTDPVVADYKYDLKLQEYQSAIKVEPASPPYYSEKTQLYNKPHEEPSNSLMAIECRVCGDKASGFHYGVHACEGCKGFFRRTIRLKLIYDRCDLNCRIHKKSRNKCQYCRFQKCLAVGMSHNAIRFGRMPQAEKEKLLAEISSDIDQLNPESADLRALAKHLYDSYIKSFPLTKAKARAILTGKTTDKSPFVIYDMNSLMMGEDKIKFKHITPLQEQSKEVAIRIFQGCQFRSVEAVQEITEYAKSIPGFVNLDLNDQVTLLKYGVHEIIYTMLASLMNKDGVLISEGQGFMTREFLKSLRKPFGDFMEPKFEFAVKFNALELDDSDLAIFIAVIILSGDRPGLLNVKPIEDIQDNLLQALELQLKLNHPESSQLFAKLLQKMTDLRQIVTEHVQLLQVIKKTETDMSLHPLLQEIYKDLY
Put plainly: (§2) Agonist activity at human PPARgamma ligand binding domain expressed in human HepG2 cells co-transfected with PPRE3-TK-luc assessed as induction of beta-galactosidase activity by transactivation assay. In kind it is cell-based. The procedure, abridged:
as §1

The test system of series [4] is Mus musculus. Put plainly: Hypolipidemic activity in db/db mouse assessed as reduction of triglyceride level at 3 mg/kg/day for 6 days relative to control. In kind it is functional. More on the design: scale not given: the % may be the effect or the level left. The procedure, abridged:
(§3)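 Male db/db mice aged 6–8 weeks were dosed daily for 6 days. Plasma glucose and triglycerides were measured, and results are reported as % change relative to vehicle-treated controls.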

Series [5] has as its system Mus musculus. Put plainly: Hypoglycemic activity in db/db mouse assessed as reduction of plasma glucose level at 3 mg/kg/day for 6 days relative to control. More on the design: scale not given: the % may be the effect or the level left. In kind it is functional. An outline of the steps: as §3
Series [6] is described as follows: Tmax in Wistar rat at 30 mg/kg, po. More on the design: dose 30 mg/kg, route oral. Particulars: in vivo. In kind it is ADME, organism-based.
For series [7], the system named is Rattus norvegicus. Put plainly: (§4) Cmax in Wistar rat at 30 mg/kg, po. In kind it is ADME, organism-based. Also noted: dose 30 mg/kg, route oral. Particulars: in vivo.
Series [8] in a line: Half life in Wistar rat at 30 mg/kg, po. In kind it is ADME, organism-based. More on the design: dose 30 mg/kg, route oral. Particulars: in vivo.
For series [9], the system named is Rattus norvegicus. Put plainly: (§5) AUC (0 to infinity) in Wistar rat at 30 mg/kg, po. In kind it is ADME, organism-based, Plasma. Also noted: time infinity, dose 30 mg/kg, route oral. Particulars: in vivo.
For series [10], the system named is Rattus norvegicus. Put plainly: Hypolipidemic activity in high cholesterol fed Sprague-Dawley rat assessed as effect on HDL-C level at 3 mg/kg/day for 4 days relative to control.
The test system of series [11] is Rattus norvegicus. Put plainly: Hypolipidemic activity in high cholesterol fed Sprague-Dawley rat assessed as reduction of LDL-C level at 3 mg/kg/day for 4 days relative to control. Also noted: scale not given: the % may be the effect or the level left.
The test system of series [12] is Rattus norvegicus. Put plainly: Hypolipidemic activity in high cholesterol fed Sprague-Dawley rat assessed as reduction of triglyceride level at 3 mg/kg/day for 4 days relative to control. More on the design: scale not given: the % may be the effect or the level left.
Series [13] concerns Rattus norvegicus. Put plainly: Hypolipidemic activity in high cholesterol fed Sprague-Dawley rat assessed as reduction of total cholesterol level at 3 mg/kg/day for 4 days relative to control. More on the design: scale not given: the % may be the effect or the level left.
For series [14], the target named is T3, Peroxisome proliferator-activated receptor alpha (Homo sapiens, UniProt Q07869).
T3 sequence (Q07869 whole entry): T1 sequence (whole entry)
Put plainly: Agonist activity at human PPARalpha ligand binding domain expressed in human HepG2 cells co-transfected with PPRE3-TK-luc assessed as induction of beta-galactosidase activity by transactivation assay. In kind it is cell-based. The procedure, abridged:
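HepG2 cells were transfected with a pSG5 vector carrying hPPARα or hPPARγ cDNA and cotransfected with PPRE3-TK-luc. Firefly luciferase was measured with a commercial assay, and β-galactosidase was read on an ELISA reader. Activity is expressed as fold induction.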

The target of series [15] is T4, Peroxisome proliferator-activated receptor gamma (Homo sapiens) (UniProt P37231).
T4 sequence (whole entry): T2 sequence (P37231 whole entry)
The series is described as §2. In kind it is cell-based. The procedure, abridged:
as §1

Series [16] can be described thus: as §4. In kind it is ADME, organism-based. Also noted: dose 30 mg/kg, route oral. Particulars: Wistar, in vivo.
Series [17] is described as follows: as §5. Also noted: time infinity, dose 30 mg/kg, route oral. In kind it is ADME, organism-based, Plasma. Particulars: Wistar, plasma.

Active and inactive are the calls of the source.

For the molecule `C[C@]1(C(=O)O)OC[C@@H](CCCCc2ccc(O)cc2)CO1`, the fold change (FC) in series [1] was 1.2. Besides, in the series on Mus musculus [2], the Activity was -15%.

`COc1ccc(CCCC[C@H]2CO[C@@](C)(C(=O)O)OC2)cc1`: in series [1], the fold change (FC) amounted to 2.5. Also, the Activity with Mus musculus [2] is on record as -11%.

Regarding `C[S+]([O-])c1ccc(CCCC[C@H]2CO[C@@](C)(C(=O)O)OC2)cc1` (stereo not given in full), the fold change (FC) in series [1] was determined as 2. In the series with Mus musculus [2], the Activity is -12%.

Turning to `C[C@]1(C(=O)O)OC[C@@H](CCCCc2ccc(Cl)cc2)CO1`, the fold change (FC) in series [1] came to 2.6. For the same molecule, the Activity with Mus musculus [2] is listed as -10%.

With `Cc1ccc(-c2nc(CCCC[C@H]3CO[C@@](C)(C(=O)O)OC3)c(C)o2)cc1`, the Activity in the series with Mus musculus [2] is listed as -67%; with Mus musculus [4], -54%; in the series with Mus musculus [5] it was -44%; with Rattus norvegicus [10] it was 88%; with Rattus norvegicus [11], -68%; in the series on Rattus norvegicus [12] it was -54%. Moreover, in the series with Rattus norvegicus [13], the Activity was -49%. In series [3], the EC50 (usually the midpoint of the concentration-response curve) stood at 7 µM. Further, in series [6], the Tmax (commonly the time at which the peak concentration occurs) was determined as 0.67 h. For the same molecule, the Cmax – broadly, the maximum level reached in the sampled fluid or tissue – in the series on Rattus norvegicus [7] stood at 41 µg/mL. Also, the half-life – broadly, the time needed for the level to fall by half in the phase considered – in series [8] is 1.5 h. The AUC – broadly, the area under the concentration-time curve, a measure of exposure – in the series on Rattus norvegicus [9] was 99 µg·h/mL.

Regarding `CSc1ccc(CCCC[C@H]2CO[C@@](C)(C(=O)O)OC2)cc1`, the fold change (FC) in series [1] was 4. Besides, in the series on Mus musculus [2], the Activity is given as -14%.

For the molecule `CS(=O)(=O)Oc1ccc(CCCCC[C@H]2CO[C@@](C)(C(=O)O)OC2)cc1`, the Activity with Mus musculus [2] is -28%. The EC50 in [14] was determined as 2.5 µM. Besides, in series [15], the result was inactive.

In the case of `CS(=O)(=O)c1ccc(CCCC[C@H]2CO[C@@](C)(C(=O)O)OC2)cc1`, the fold change (FC) in series [1] came out at 1. Besides, in the series on Mus musculus [2], the Activity is on record as -7%.

With `Cc1ccc(CCCC[C@H]2CO[C@@](C)(C(=O)O)OC2)cc1`, the fold change (FC) in series [1] is 3.2. Further, the Activity in the series on Mus musculus [2] is -22%.

Turning to `CS(=O)(=O)Oc1ccc(CCCC[C@H]2CO[C@@](C)(C(=O)O)OC2)cc1`, the fold change (FC) in series [1] came out at 3. Besides, the Activity in the series on Mus musculus [2] is recorded as -32%. The EC50 in [14] amounted to 20 µM. In addition, the outcome in [15] was inactive.

For the molecule `C[C@]1(C(=O)O)OC[C@@H](CCCCc2ccc(F)cc2)CO1`, the fold change (FC) in series [1] was determined as 2.3. For the same molecule, the Activity with Mus musculus [2] is -9%.

As to `CCO[C@@H](Cc1ccc(OCCc2ccc(OS(C)(=O)=O)cc2)cc1)C(=O)O` [TESAGLITAZAR], the Activity in the series with Mus musculus [2] is reported as -79%; in the series on Mus musculus [4], -60%; in the series on Mus musculus [5], -54%; in the series with Rattus norvegicus [10], 18%; in the series on Rattus norvegicus [11] it was -31%; in the series with Rattus norvegicus [12], -51%. Moreover, in the series on Rattus norvegicus [13], the Activity is -59%. In addition, the values for the EC50 in [14] and in series [3] were 0.82 µM and 0.013 µM, respectively.

Consider `C[C@]1(C(=O)O)OC[C@@H](CCCCc2ccc(OCc3ccccc3)cc2)CO1`, for which the fold change (FC) in series [1] was found to be 2.3. Besides, the Activity in the series on Mus musculus [2] is given as -25%.

For `Cc1cccc(Nc2cc(Cl)nc(SCC(=O)O)n2)c1C`, the fold change (FC) in series [1] is 3.3.

As to `CS(=O)(=O)Oc1ccc(CCCCCC[C@H]2CO[C@@](C)(C(=O)O)OC2)cc1`, the Activity in the series on Mus musculus [2] is listed as -71%; in the series with Mus musculus [4] it was -50%; in the series with Mus musculus [5], -53%; in the series on Rattus norvegicus [10] it was 51%; in the series with Rattus norvegicus [11], -46%; in the series with Rattus norvegicus [12] it was -63%. Besides, the Activity in the series on Rattus norvegicus [13] was -56%. Besides, the EC50 in [14] and in series [3] was 15 µM throughout. The Tmax in series [6] was determined as 4 h. In series [16], the Cmax was found to be 127 µg/mL. The half-life in series [8] was 12 h. Further, the AUC(0-inf) (in general, the area under the concentration-time curve extrapolated to infinity) in series [17] amounted to 1490 µg·h/mL.
